Experimental data: article PMC2729716 (Biochemistry, 2009)
Where no end group is shown, it is not given here.

Legend:
[1] = Zinc-induced aggregation by light scattering; type: physicochemical; settings: 15 µM peptide, 1 molar equivalent Zn2+, 200 mM MOPS pH 7.4, 80 mM NaCl, 1.8 mM TCEP, 20 °C, 200 s
Method in brief: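 Wild-type and mutant peptides handled anaerobically in TCEP buffers; concentration set by A280 in 6M guanidine hydrochloride. Zn(NO3)2 hand-mixed into sample in a Peltier-held cuvette. Light scattering followed over time on a single-photon counting fluorometer; single exponential functions fitted to intensity versus time.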

[2] = tested on: GST-Cul5 (human Cul5 amino acids 1–384); experiment: HCCHp pull-down by GST-Cul5; type: binding; settings: GST control, 40 µM Zn(NO3)2 vs no zinc
Method in brief: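 GST-Cul5 (human Cul5 residues 1–384, from E. coli) immobilised on glutathione resin, 10 min at 4 °C, in 50 mM HEPES pH 7.4, 150 mM NaCl, 200 µM TCEP; 20 µM peptide added for 10 min; split, ±40 µM Zn(NO3)2 for 10 min; six washes; SDS-PAGE, SYPRO Ruby stain; bands normalised to a 27-kDa marker and quantified against peptide and GST-Cul5 standard curves.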

[3] = tested on: HIV Vif; settings: micromolar levels of chelator; cited from earlier work

Molecule	Total change in scattered light intensity, rank order of peptides [1]	Change in amount of HCCHp bound to GST when zinc was included [2]	Effect of chelator on Cul5 recruitment and APOBEC3G degradation [3]
ELADQLIHLYYFDCFSDSAIRKALLGHIVSPRSEYQAGHNKV [C133S]	H108A < H139A < H127A < wild type < C114S < C114/133S < C133S		
ELADQLIALYYFDCFSDSAIRKALLGHIVSPRCEYQAGHNKV (cysteines drawn unpaired) [H108A]	H108A < H139A < H127A < wild type < C114S < C114/133S < C133S		
ELADQLIHLYYFDCFSDSAIRKALLGHIVSPRCEYQAGHNKV (cysteines drawn unpaired) [HCCHp]	H108A < H139A < H127A < wild type < C114S < C114/133S < C133S	did not increase significantly	
ELADQLIHLYYFDCFSDSAIRKALLGAIVSPRCEYQAGHNKV (cysteines drawn unpaired) [H127A]	H108A < H139A < H127A < wild type < C114S < C114/133S < C133S		
c1ccc(CN(CCN(Cc2ccccn2)Cc2ccccn2)Cc2ccccn2)nc1 [N,N,N′,N′-tetrakis-(2-pyridylmethyl) ethylenediamine]			inhibits Cul5 recruitment and APOBEC3G degradation
ELADQLIHLYYFDCFSDSAIRKALLGHIVSPRCEYQAGANKV (cysteines drawn unpaired) [H139A]	H108A < H139A < H127A < wild type < C114S < C114/133S < C133S		
ELADQLIHLYYFDSFSDSAIRKALLGHIVSPRCEYQAGHNKV [C114S]	H108A < H139A < H127A < wild type < C114S < C114/133S < C133S		
